In ChEMBL document CHEMBL4346661, “Design, synthesis and evaluation of novel diaryl-1,5-diazoles derivatives bearing morpholine as potent dual COX-2/5-LOX inhibitors and antitumor agents” (Eur J Med Chem, 2019):
Calls of active or inactive are those of the source. No cut-off for these calls is given here.

What was measured:
B16-F10 [1] = test: Induction of apoptosis in mouse B16F10 cells assessed as viable cells at 3.125 uM incubated for 48 hrs by Annexin-V-FITC/propidium iodide staining-based flow cytometric analysis (reference value: 94%); assay type: functional; conditions: B16-F10, 48 h, read-out: Activity
Procedure, shortened: (§1)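 F10 cells were exposed to 0, 3.125, 6.25, 12.5 or 25 µM for 48 h. Cells were stained with Annexin V/PI and read by flow cytometry. Data are mean ± SD of three independent experiments.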

B16-F10 [2] = test: Inhibition of LPS-induced PGE2 production in mouse B16F10 cells at 6.25 uM incubated for 24 hrs by enzyme immunoassay; assay type: functional, cell-based
Procedure, shortened: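 F10 cells treated for 24 h alongside LPS (1 µg/ml), test agent at 6.25 µM. Supernatant collected by centrifugation and PGE2 measured with a PGE2 enzyme immunoassay (ELISA) kit. Mean ± SD of three independent experiments.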

[3] = Inhibition of 5-LOX assessed as calcium ionophore A23187-stimulated LTB4 production preincubated for 30 mins followed by calcium ionophore A23187 addition and measured after 30 mins by ELISA
HEK-293T = test: Antiproliferative activity against human 293T cells incubated for 48 hrs by MTT assay; assay type: cell-based
Procedure, shortened: (§2)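 MTT assay on F10 (murine melanoma), HeLa, A549, MCF-7 and 293T (human renal epithelium) cells. IC50 given as mean ± SD of three independent experiments.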

B16-F10 [4] = test: Antiproliferative activity against mouse B16F10 cells incubated for 48 hrs by MTT assay; assay type: functional, cell-based; conditions: B16-F10, 48 h; procedure, shortened: as §2
B16-F10 [5] = test: Induction of apoptosis in mouse B16F10 cells assessed as necrosis cells at 3.125 uM incubated for 48 hrs by Annexin-V-FITC/propidium iodide staining-based flow cytometric analysis (reference value: 0.186%); assay type: functional; procedure, shortened: as §1
B16-F10 [6] = test: Induction of apoptosis in mouse B16F10 cells assessed as early apoptosis cells at 12.5 uM incubated for 48 hrs by Annexin-V-FITC/propidium iodide staining-based flow cytometric analysis (reference value: 2.93%); assay type: functional; procedure, shortened: as §1
B16-F10 [7] = test: Induction of apoptosis in mouse B16F10 cells assessed as late apoptosis cells at 12.5 uM incubated for 48 hrs in presence of apoptosis inhibitor z-VAD-fmk by Annexin-V-FITC/propidium iodide staining-based flow cytometric analysis (reference value: 3.13%); assay type: functional
B16-F10 [8] = test: Induction of cell cycle arrest in mouse B16F10 cells assessed as cell accumulation at S phase at 6.25 uM incubated for 48 hrs by propidium iodide staining-based flow cytometric analysis (reference value: 14.16%); assay type: functional
[9] = target: T1, Prostaglandin G/H synthase 2 (Homo sapiens, UniProt P35354); test: Inhibition of COX2 (unknown origin) using arachidonic acid as substrate incubated for 10 mins by Ellman's reagent based COX-1/COX-2 ELISA assay
T1 sequence (P35354 whole entry): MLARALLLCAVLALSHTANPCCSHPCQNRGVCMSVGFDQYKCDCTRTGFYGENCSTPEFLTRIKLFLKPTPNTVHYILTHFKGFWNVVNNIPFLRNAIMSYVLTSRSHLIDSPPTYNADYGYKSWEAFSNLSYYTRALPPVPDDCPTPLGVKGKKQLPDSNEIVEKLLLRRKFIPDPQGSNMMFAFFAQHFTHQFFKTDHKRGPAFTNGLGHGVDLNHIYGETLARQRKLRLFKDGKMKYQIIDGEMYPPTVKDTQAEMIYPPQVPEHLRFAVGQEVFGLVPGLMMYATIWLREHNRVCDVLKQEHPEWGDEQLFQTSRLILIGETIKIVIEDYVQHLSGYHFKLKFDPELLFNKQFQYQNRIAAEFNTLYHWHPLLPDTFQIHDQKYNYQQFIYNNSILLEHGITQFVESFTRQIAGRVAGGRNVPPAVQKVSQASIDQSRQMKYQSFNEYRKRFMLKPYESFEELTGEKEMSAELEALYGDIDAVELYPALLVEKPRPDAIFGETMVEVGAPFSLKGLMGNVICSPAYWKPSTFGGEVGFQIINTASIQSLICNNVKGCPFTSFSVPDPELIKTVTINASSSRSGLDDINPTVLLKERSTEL

B16-F10 [10] = test: Induction of apoptosis in mouse B16F10 cells assessed as early apoptosis cells at 6.25 uM incubated for 48 hrs in presence of apoptosis inhibitor z-VAD-fmk by Annexin-V-FITC/propidium iodide staining-based flow cytometric analysis (reference value: 3.83%); assay type: functional
B16-F10 [11] = test: Induction of apoptosis in mouse B16F10 cells assessed as necrosis cells at 3.125 uM incubated for 48 hrs in presence of apoptosis inhibitor z-VAD-fmk by Annexin-V-FITC/propidium iodide staining-based flow cytometric analysis (reference value: 0.558%); assay type: functional
B16-F10 [12] = test: Induction of apoptosis in mouse B16F10 cells incubated for 48 hrs by Annexin-V-FITC/propidium iodide staining-based flow cytometric analysis; assay type: functional, cell-based; procedure, shortened: as §1
B16-F10 [13] = test: Induction of apoptosis in mouse B16F10 cells assessed as early apoptosis cells at 3.125 uM incubated for 48 hrs by Annexin-V-FITC/propidium iodide staining-based flow cytometric analysis (reference value: 2.93%); assay type: functional; procedure, shortened: as §1
A549 = test: Antiproliferative activity against human A549 cells incubated for 48 hrs by MTT assay; assay type: functional, cell-based; conditions: A549, 48 h; procedure, shortened: as §2
B16-F10 [14] = test: Induction of apoptosis in mouse B16F10 cells assessed as viable cells at 25 uM incubated for 48 hrs by Annexin-V-FITC/propidium iodide staining-based flow cytometric analysis (reference value: 94%); assay type: functional; conditions: B16-F10, 48 h, read-out: Activity; procedure, shortened: as §1
B16-F10 [15] = test: Induction of apoptosis in mouse B16F10 cells assessed as viable cells at 6.25 uM incubated for 48 hrs by Annexin-V-FITC/propidium iodide staining-based flow cytometric analysis (reference value: 94%); assay type: functional; conditions: B16-F10, 48 h, read-out: Activity; procedure, shortened: as §1
HeLa = test: Antiproliferative activity against human HeLa cells incubated for 48 hrs by MTT assay; assay type: functional, cell-based; procedure, shortened: as §2
B16-F10 [16] = test: Induction of apoptosis in mouse B16F10 cells assessed as late apoptosis cells at 25 uM incubated for 48 hrs in presence of apoptosis inhibitor z-VAD-fmk by Annexin-V-FITC/propidium iodide staining-based flow cytometric analysis (reference value: 3.13%); assay type: functional
MCF7 = test: Antiproliferative activity against human MCF7 cells incubated for 48 hrs by MTT assay; assay type: functional, cell-based; conditions: MCF7, 48 h; procedure, shortened: as §2
B16-F10 [17] = test: Induction of apoptosis in mouse B16F10 cells assessed as viable cells at 3.125 uM incubated for 48 hrs in presence of apoptosis inhibitor z-VAD-fmk by Annexin-V-FITC/propidium iodide staining-based flow cytometric analysis (reference value: 92.5%); assay type: functional; conditions: B16-F10, 48 h, read-out: Activity
B16-F10 [18] = test: Induction of cell cycle arrest in mouse B16F10 cells assessed as cell accumulation at G1 phase at 6.25 uM incubated for 48 hrs by propidium iodide staining-based flow cytometric analysis (reference value: 59.73%); assay type: functional
B16-F10 [19] = test: Induction of cell cycle arrest in mouse B16F10 cells assessed as cell accumulation at S phase at 3.125 uM incubated for 48 hrs by propidium iodide staining-based flow cytometric analysis (reference value: 14.16%); assay type: functional

IC50 [3]: 0.68 µM
IC50 (B16-F10 [4]): 6.43 µM
IC50 [9]: 0.17 µM
IC50 (A549): 11 µM
IC50 (HeLa): 8.08 µM
IC50 (MCF7): 7.65 µM
SMILES: NS(=O)(=O)c1ccc(-n2nc(C(=O)NCCCN3CCOCC3)cc2-c2ccc(C(F)(F)F)cc2)cc1
viability at 3.125 µM (B16-F10 [1]): 86.5%
inhibition (B16-F10 [2]): Active
IC50 (HEK-293T): 194 µM
Activity (B16-F10 [5]): 0.597%
Activity (B16-F10 [6]): 20.5%
Activity (B16-F10 [7]): 9.78%
Activity (B16-F10 [8]): 15.23%
Activity (B16-F10 [10]): 5.74%
Activity (B16-F10 [11]): 0.23%
Activity (B16-F10 [12]): Dose-dependent effect
Activity (B16-F10 [13]): 7.97%
viability at 25 µM (B16-F10 [14]): 51.8%
viability at 6.25 µM (B16-F10 [15]): 77.2%
Activity (B16-F10 [16]): 9.1%
viability at 3.125 µM (B16-F10 [17]): 90.9%
Activity (B16-F10 [18]): 50.07%
Activity (B16-F10 [19]): 11.16%
